# pEC50, pIC50: −log10 of the molar value.
# Key:
# [1] = molecular target: Histone deacetylase (HDAC1 and HDAC2) (Homo sapiens, UniProt Q13547+Q92769); assay: Inhibition of HDAC1/2 from human HeLa cells nuclear extract by cell free fluorimetric assay; format: cell-based
# NCI-H69 = assay: Cytotoxicity against human NCI-H69 cells after 72 hrs by trypan blue exclusion assay; format: functional, cell-based; conditions: NCI-H69, 72 h
# DU-145 = assay: Cytotoxicity against human DU145 cells after 72 hrs by trypan blue exclusion assay; format: functional, cell-based; conditions: DU-145, 72 h
# Procedure, shortened: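 DU-145 prostate cancer cells kept in recommended complete medium at 37 °C, 5% CO₂, passaged 24 h before dosing. Compounds taken from 10 mM DMSO stocks and diluted in DMSO plus fresh medium, final DMSO 0.1%; control wells got fresh medium only. Viability read by trypan blue staining after 72 h. EC₅₀ = concentration giving 50% loss of viability, from duplicate of four simultaneous experiments.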
# HMEC = assay: Cytotoxicity against HMEC after 72 hrs by trypan blue exclusion assay; format: ADME, cell-based; conditions: Homo sapiens
# [2] = molecular target: T1, Protein deacetylase HDAC6 (Homo sapiens, UniProt Q9UBN7); assay: Inhibition of HDAC6 from human HeLa cells nuclear extract by cell free fluorimetric assay
# T1 sequence (Q9UBN7 whole entry): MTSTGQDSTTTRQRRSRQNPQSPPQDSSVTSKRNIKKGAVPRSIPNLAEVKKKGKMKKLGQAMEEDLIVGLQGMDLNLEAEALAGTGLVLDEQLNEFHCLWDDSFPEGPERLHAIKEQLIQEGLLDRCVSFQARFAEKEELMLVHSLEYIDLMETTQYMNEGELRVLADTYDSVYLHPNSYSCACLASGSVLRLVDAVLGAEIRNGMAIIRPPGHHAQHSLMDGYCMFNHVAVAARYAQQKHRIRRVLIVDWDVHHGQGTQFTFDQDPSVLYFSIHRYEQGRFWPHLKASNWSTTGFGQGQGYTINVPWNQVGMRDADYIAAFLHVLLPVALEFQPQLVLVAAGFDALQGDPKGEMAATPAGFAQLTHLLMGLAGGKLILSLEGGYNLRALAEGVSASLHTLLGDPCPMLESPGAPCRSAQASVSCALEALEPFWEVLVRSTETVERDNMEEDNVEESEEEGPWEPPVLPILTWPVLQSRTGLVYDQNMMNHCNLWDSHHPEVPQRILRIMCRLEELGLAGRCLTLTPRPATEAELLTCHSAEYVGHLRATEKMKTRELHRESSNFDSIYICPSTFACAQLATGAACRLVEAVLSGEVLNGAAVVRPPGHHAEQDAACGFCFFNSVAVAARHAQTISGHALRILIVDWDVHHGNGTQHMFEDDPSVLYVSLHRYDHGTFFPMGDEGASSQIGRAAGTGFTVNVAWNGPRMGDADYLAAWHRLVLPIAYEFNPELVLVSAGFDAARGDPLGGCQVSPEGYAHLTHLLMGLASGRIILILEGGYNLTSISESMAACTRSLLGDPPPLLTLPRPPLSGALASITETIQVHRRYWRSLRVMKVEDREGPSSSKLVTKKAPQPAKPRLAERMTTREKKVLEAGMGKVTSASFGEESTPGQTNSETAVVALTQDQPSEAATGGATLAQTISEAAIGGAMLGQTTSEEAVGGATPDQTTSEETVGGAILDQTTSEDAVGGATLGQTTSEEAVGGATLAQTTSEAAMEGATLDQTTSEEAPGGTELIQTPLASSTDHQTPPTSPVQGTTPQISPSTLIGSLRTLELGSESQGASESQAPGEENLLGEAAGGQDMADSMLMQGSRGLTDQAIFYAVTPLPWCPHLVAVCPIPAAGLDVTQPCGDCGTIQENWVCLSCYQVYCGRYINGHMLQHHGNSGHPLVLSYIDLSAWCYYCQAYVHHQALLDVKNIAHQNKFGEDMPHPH
# SK-MES-1 = assay: Cytotoxicity against human SKMES1 cells after 72 hrs by trypan blue exclusion assay; format: functional, cell-based; conditions: SK-MES-1, 72 h
# [3] = Cytotoxicity against human primary lung fibroblasts after 72 hrs by trypan blue exclusion assay; format: ADME, cell-based; conditions: Fibroblast
# Histone deacetylase 8 = molecular target: T2, Histone deacetylase 8 (Homo sapiens, UniProt Q9BY41); assay: Inhibition of HDAC8 from human HeLa cells nuclear extract by cell free fluorimetric assay
# T2 sequence (Q9BY41 whole entry): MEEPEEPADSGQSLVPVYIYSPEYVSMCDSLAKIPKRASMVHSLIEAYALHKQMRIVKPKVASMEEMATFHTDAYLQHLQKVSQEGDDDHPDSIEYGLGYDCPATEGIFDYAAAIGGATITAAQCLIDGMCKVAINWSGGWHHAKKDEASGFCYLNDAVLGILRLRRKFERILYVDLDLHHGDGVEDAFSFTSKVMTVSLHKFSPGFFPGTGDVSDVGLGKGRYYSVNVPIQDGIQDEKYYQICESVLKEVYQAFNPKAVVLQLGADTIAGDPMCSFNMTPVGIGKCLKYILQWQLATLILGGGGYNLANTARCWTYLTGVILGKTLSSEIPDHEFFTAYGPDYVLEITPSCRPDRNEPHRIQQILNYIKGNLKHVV
structure (smiles),measurement,setting,value
CC[C@H]1OC(=O)[C@H](C)[C@@H](O[C@H]2C[C@@](C)(OC)[C@@H](O)[C@H](C)O2)[C@H](C)[C@@H](O[C@@H]2O[C@H](C)C[C@H](N(C)Cc3ccc(-c4cn(CCCCCCC(=O)NO)nn4)cc3)[C@H]2O)[C@](C)(OC)C[C@@H](C)C(=O)[C@H](C)[C@@H](O)[C@]1(C)O,IC50,[1],0.0041 µM
same,pEC50,NCI-H69,5.84
same,pEC50,DU-145,5.95
same,pEC50,HMEC,< 5.00
same,pIC50,[2],7.05
same,pEC50,SK-MES-1,5.88
same,pEC50,[3],< 5.00
CC[C@H]1OC(=O)[C@H](C)[C@@H](O)[C@H](C)[C@@H](O[C@@H]2O[C@H](C)C[C@H](N(C)Cc3ccc(-c4cn(CCCCCCC(=O)NO)nn4)cc3)[C@H]2O)[C@](C)(OC)C[C@@H](C)C(=O)[C@H](C)[C@@H](O)[C@]1(C)O,IC50,[1],0.0019 µM
same,pEC50,NCI-H69,5.83
same,pEC50,DU-145,5.98
same,pEC50,HMEC,< 5.00
same,pIC50,[2],6.83
same,pEC50,SK-MES-1,5.89
same,pEC50,[3],< 5.00
CC[C@H]1OC(=O)[C@H](C)[C@@H](O)[C@H](C)[C@@H](O[C@@H]2O[C@H](C)C[C@H](N(C)Cc3ccc(-c4cn(CCCCCCC(=O)NO)nn4)cc3)[C@H]2O)[C@](C)(O)C[C@@H](C)CN(C)[C@H](C)[C@@H](O)[C@]1(C)O,IC50,[1],0.0106 µM
same,pIC50,Histone deacetylase 8,5.99
same,pEC50,NCI-H69,5.52
same,pEC50,DU-145,5.71
same,pEC50,HMEC,< 5.00
same,pIC50,[2],6.93
same,pEC50,SK-MES-1,5.59
same,pEC50,[3],< 5.00
CC[C@H]1OC(=O)[C@H](C)[C@@H](O[C@H]2C[C@@](C)(OC)[C@@H](O)[C@H](C)O2)[C@H](C)[C@@H](O[C@@H]2O[C@H](C)C[C@H](N(C)Cc3ccc(-c4cn(CCCCCCC(=O)NO)nn4)cc3)[C@H]2O)[C@](C)(O)C[C@@H](C)CN(C)[C@H](C)[C@@H](O)[C@]1(C)O,IC50,[1],0.0139 µM
same,pIC50,Histone deacetylase 8,6.00
same,pEC50,NCI-H69,5.46
same,pEC50,DU-145,5.73
same,pEC50,HMEC,< 5.00
same,pIC50,[2],7.11
same,pEC50,SK-MES-1,5.63
same,pEC50,[3],< 5.00
